NR2E3 ag-1: activates human photoreceptor nuclear receptor NR2E3 | AID 2300 | 320,000 compounds, 0.12% hits | GST-NR2E3/biotin-RetCOR TR-FRET, 1536-well | inhibition of corepressor binding, % at 4.78 µM;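 active = percent inhibition above the cutoff of mean plus 3 SD of all tested compounds, set per screening campaign, cut at about 20% in these data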;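 note: 0% = DMSO wells and 100% = biotin wells as full block of FRET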
Target sequence (Q9Y5X4 whole entry, looked up): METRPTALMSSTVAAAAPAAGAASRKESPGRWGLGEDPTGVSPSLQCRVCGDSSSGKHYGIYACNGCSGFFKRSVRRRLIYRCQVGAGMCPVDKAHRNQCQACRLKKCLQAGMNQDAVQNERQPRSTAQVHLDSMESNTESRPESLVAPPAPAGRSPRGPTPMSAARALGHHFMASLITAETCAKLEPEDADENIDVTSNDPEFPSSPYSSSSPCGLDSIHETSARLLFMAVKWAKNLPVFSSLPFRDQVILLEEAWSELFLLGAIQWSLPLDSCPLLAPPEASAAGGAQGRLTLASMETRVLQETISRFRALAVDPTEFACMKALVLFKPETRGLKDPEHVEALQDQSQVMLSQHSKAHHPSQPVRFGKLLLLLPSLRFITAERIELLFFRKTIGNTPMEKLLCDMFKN
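Material: NR2E3–RetCOR corepressor complex | Quantity: 1.35 nM GST-tagged NR2E3 final | Schedule: 5 h at 4 °C | Replication: Singlicate compound wells | Reagent: RetCOR corepressor, biotinylated, 7 nM | Controls: Biotin wells as high control, 0.6% DMSO wells as low control | Signal: TR-FRET, Eu(K)-anti-GST donor, streptavidin-D2 acceptor, ex 340, em 617/671 nm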
Jurkat NFkB inh: inhibitors of the PMA/ionomycin-induced NF-kB reporter in Jurkat cells. PMA/ionomycin-induced NF-kB luciferase reporter, luminescence. 330,000 compounds, 0.53% hits. AID 435003. inhibition, % at 4 µM; in the data active = inhibition above about 50%
NR2E3 ag-2: human photoreceptor-specific nuclear receptor agonism. Q9Y5X4. CHO-S Gal4-NCOR/VP16-NR2E3 two-hybrid, luciferase. inhibition of corepressor binding, % at 3.98 µM. 360,000 compounds, 0.35% hits;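 active = inhibition above the mean of all tested compounds plus 3 SD, cut at about 70% in these data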;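 note: 0% = DMSO with NR2E3 transfected cells and 100% = cells lacking NR2E3 construct; higher means lower luciferase signal from less NR2E3 corepressor binding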
697 NFkB inh: lowers PMA/ionomycin-induced NF-kB signal in 697 B cells; 697 B-cell NF-kB luciferase reporter, 16 h; inhibition, % at 4 µM; 330,000 compounds, 0.33% hits; AID 435022; in the data active = inhibition above about 35%
Gli-Sufu block: blocks Gli-Sufu signaling in a luciferase reporter; AID 588413; 340,000 compounds, 0.74% hits; inhibition, % at 5 µM; Sufu-KO-LIGHT fibroblasts, Gli luciferase reporter luminescence;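 active = inhibition above about 55%, limit read from the data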;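 note: 0% = DMSO-treated cells and 100% = wells with medium but no cells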
GalR3 antag: human GalR3 antagonism; HEK293 GalR3-CNG cAMP membrane potential fluorescence; galR3 body fused to GalR1 C-terminus; 360,000 compounds, 0.44% hits; O60755; inhibition, % at 3 µM;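 active = inhibition above the screen-wide average plus 3 SD, cut at about 13% in these data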;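 note: forskolin and galanin both at EC90 stimulate the cells; cAMP rise reported by CNG channel membrane potential dye signal; 0% = forskolin plus galanin with DMSO and 100% = forskolin alone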
Jurkat NFkB conf: inhibitors of the PMA/ionomycin-induced NF-kB reporter in Jurkat cells, retest; AID 435020; inhibition, % at 4 µM; Jurkat NF-kB luciferase, 16 h; 2,700 compounds, 27% hits; shares compounds with Jurkat NFkB inh;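 active = inhibition reaching about 45% at 4 µM in either replicate, limit read from the data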;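 note: plate controls were PMA/ionomycin stimulated DMSO wells for no effect and unstimulated DMSO wells for full effect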
Starred values were filed as active, the others as inactive; nt = no result given. Shown are actives, neighbours in structure and some others; about 1.8% of the full set was active somewhere.

SMILES	NR2E3 ag-1	Jurkat NFkB inh	NR2E3 ag-2	697 NFkB inh	Gli-Sufu block	GalR3 antag	Jurkat NFkB conf
O=c1n2c(c(O)n1C1CCCCC1)C(c1ccccc1)=Nc1ccccc1C2	nt	nt	17	nt	nt	-6	nt
Cc1sc(NC(=O)c2ccco2)nc1-c1ccccc1	7	-163	-119	-221	-31	-7	-94
Cc1nc([N+](=O)[O-])c(Br)n1Cc1ccccc1	0	-15	10	-11	-17	-4	nt
O=C1CC(c2cccc(Cl)c2)c2cc3c(cc2N1)CCC3 (configuration not stated)	-1	56*	-15	-60	3	-10	35
COc1ccc(-c2nc(-c3cccc(C)c3)nc(N3CCN(C)CC3)c2C#N)cc1	0	51*	-14	6	1	9	9
Cc1ccc(C(=O)Nc2nc3c(s2)CCCC3)o1	-6	-155	-104	-197	-103	-6	-87
O=C(Nc1ccc(-c2nc3ccc(NC(=O)c4cccs4)cc3[nH]2)cc1)c1cccs1	-53	91*	-5	-132	25	-5	-45
N#CC1=C(N)Oc2cc3c(cc2C1c1ccc(Cl)cc1)OCO3 (configuration not stated)	5	17	-24	4	-11	-2	nt
COc1ccc2c(c1)C(NC(=O)C(F)(F)F)CC21CCCCC1 (configuration not stated)	nt	nt	nt	nt	nt	-9	nt
O=C(N[C@H](C(=O)N1CCC[C@H]1C(=O)NC1CCCC1)C1CCCCC1)C1CCCC1	nt	nt	nt	nt	nt	0	nt
O=S1(=O)CCSC[C@@H](CNCc2ccco2)N1	nt	nt	nt	nt	nt	-4	nt
Cc1cc(NCCN2CCOCC2)n2ncc(-c3ccccc3)c2n1	0	-179	-84	-139	-75	-1	-88
O=C(N/N=C/c1c(O)ccc2ccccc12)c1cccc(C(F)(F)F)c1	3	52*	8	-40	60*	1	74*
O=C(Nc1ccc(-c2nc3cccnc3s2)cc1)c1cccnc1Cl	-6	-166	-152	-237	-141	-6	-96
C/C(=N\NC(=O)c1c([N+](=O)[O-])c(C)nn1C)c1ccc(NC(=O)C2CCCC2)cc1	1	53*	-1	9	40	0	50*
CCOC(=O)c1sc2nc(-c3cccnc3)ccc2c1N	3	-182	-149	-147	-121	-5	-69
O=C(Nc1ccc(N2CCN(C(=O)c3cccs3)CC2)cc1)c1ccc([N+](=O)[O-])o1	nt	52*	25	-32	nt	-4	22
Clc1ccc(CSc2nncn2-c2ccc3c(c2)OCCO3)cc1	2	58*	-19	-46	7	-6	44
COC(=O)[C@]12C[C@H](CC(=O)NCc3cccs3)C(=O)N(Cc3ccccc3)C1=C[C@H](C(C)(C)C)O[C@@H]2C	nt	nt	nt	nt	nt	-1	nt
C=CCN=C1NC(CCc2ccccc2)C(C(=O)OC)=C(C)N1Cc1ccccc1C(F)(F)F (configuration not stated)	nt	nt	nt	nt	nt	-7	nt
Cc1ccccc1NC(=O)Nc1nc2ccc(S(C)(=O)=O)cc2s1	4	-37	-50	-68	-47	4	nt
CCC(C)N(C(=O)CSc1nnc(COc2ccccc2F)n1N)C1CCS(=O)(=O)C1 (configuration not stated)	-1	4	10	12	-3	-1	nt
Cc1[nH]c2ccccc2c1/C=C/c1nc2ccccc2c(=O)[nH]1	-2	-168	-35	-134	-33	-5	-33
O=[N+]([O-])c1ccc(O)c(/C=N/Nc2ccc(Cl)nn2)c1	3	53*	-23	-121	86*	0	78*
CNC[C@@H](Cc1ccccc1)NC[C@@H](CC1CCCCC1)NCCCc1ccccc1	-1	91*	5	22	8	-4	24
SMILES	NR2E3 ag-1	Jurkat NFkB inh	NR2E3 ag-2	697 NFkB inh	Gli-Sufu block	GalR3 antag	Jurkat NFkB conf
C#CC(C)(C)NC(=O)c1sccc1Oc1ccc(F)cc1[N+](=O)[O-]	4	1	-11	-23	6	-6	nt
CCCC(=NCCc1c(C)[nH]c2ccccc12)C1=C(O)CC(c2ccccc2)CC1=O (configuration not stated)	1	54*	-62	-61	28	-10	15
CCOC(=O)c1c(Nc2ccc(OC)cc2)n[nH]c1C	nt	nt	nt	nt	nt	-6	nt
O=S(=O)(NCCN1CCOCC1)c1ccc2ccccc2c1	nt	-7	26	3	-6	-1	nt
CCC(=O)Nc1ccc(OCc2nc3ccccc3s2)cc1	0	-150	-168	-214	-79	-5	-93
COc1nc(-c2ccc(C)cc2)ccc1-c1noc(-c2ccco2)n1	11	-19	-44	-18	-32	-1	nt
Cc1ccc(-c2onc3ccc(C(=O)O)cc23)cc1	1	52*	-210	-56	-17	-7	-1
COc1ccc(C2c3ccc4ccccc4c3Oc3ncn(CCN(C)C)c(=N)c32)cc1 (configuration not stated)	1	51*	24	19	15	-14	4
O=C(Nc1ccc2c(c1)OCO2)c1ccc2c(c1)OCO2	-2	-136	-133	-152	-63	-4	nt
Cc1cc(N2CCN(Cc3cn(C)nc3-c3ccccc3F)CC2)cc(C)n1	2	69*	14	-24	-12	-1	-8
O=C(NC(=S)NC1CCCCC1)c1ccccc1[N+](=O)[O-]	-1	-3	-31	-14	0	-5	nt
CCCCOc1ccccc1C1CC(=O)NC2=C1C(=O)CCC2 (configuration not stated)	-1	62*	-61	-23	39	4	50*
COc1ccc(C(C)=O)cc1Cn1c(C)c(C(=O)NCc2cccc(Cl)c2)sc1=O	nt	nt	27	nt	nt	2	nt
O=C(c1ccc([N+](=O)[O-])cc1)N(Cc1ccc(Cl)cc1Cl)N1C(=O)CCCC1=O	-3	-24	-5	9	23	-4	nt
O=C(O)CCN1C(=O)/C(=C\c2ccncc2)SC1=S	3	0	4	8	-2	-5	nt
CC1=C(C)CC(C(=O)NCc2cccc(Cl)c2)C(C(=O)O)C1 (configuration not stated)	7	-14	-22	5	nt	-11	nt
CC(NC(=O)COC(=O)c1c[nH]c2ccccc12)c1ccccc1 (configuration not stated)	nt	6	18	3	21	-3	nt
O=C(Nc1ccc(N2CCCC2)cc1)c1ccc(Br)cc1	2	-23	-22	-30	7	2	nt

From PubChem
